Bioassay records (PubChem)
TNF necrop inh – TNF-alpha cell death inhibition in Jurkat FADD-/- cells. 220,000 compounds, 0.068% hits. Jurkat FADD-/- TNF necroptosis rescue, ATP luminescence, 24 h; 0 = TNF only, 100 = no-TNF cells. activation (protection from cell death), % at 10 µM;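 active means activation, meaning protection from cell death, of at least 50% relative to plate controls; inactive means activation below 50%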;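 further: necroptosis triggered by 40 ng/mL TNF-alpha added together with compound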
L929 necroptosis – L929 zVAD cell death inhibition | L929 zVAD necroptosis rescue, ATP luminescence, 24 h; with zVAD 60 µM | viability rescue, % at 10 µM | 220,000 compounds, 0.38% hits | AID 1377;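 active means activation, scaled between plate controls, above about 75%, limit read from the data; inactive means activation under that limit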
RBBP9 inh – human RBBP9 hydrolase inhibition. recombinant RBBP9, FP-Rh probe fluorescence polarization. inhibition, % at 7.94 µM. 220,000 compounds, 0.2% hits. AID 1515;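 active means inhibition above the campaign mean of all tested compounds plus 3 SD, cut at about 14% in these data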
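System: RBBP9 protein / Quantity: 2.5 µM RBBP9 dispensing solution, before mixing / Also added: Serine-hydrolase probe FP-Rh, 375 nM pre-mixing / Dosing: 7.94 µM single dose, 0.794% DMSO / Timing: enzyme-compound preincubation 30 min, then probe labeling 45 min, 25 °C / Signal: FP readout at 525/598 nm / Controls: DMSO-treated enzyme wells and wells lacking RBBP9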
Wee1 stabilizer – human Wee1 degradation inhibition, primary screen | P30291 | HeLa Luc-Wee1K328M stability, luciferase luminescence; 100% = proteasome inhibitor MG132 effect | reporter increase, % at 5 µM | 220,000 compounds, 1.2% hits;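 active means activation above the mean of all tested compounds plus 3 SD, set per screening run, cut at about 8.8% in these data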;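 further: cells exposed to compound for 20 h before luminescence read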
Target sequence (P30291 whole entry K328M): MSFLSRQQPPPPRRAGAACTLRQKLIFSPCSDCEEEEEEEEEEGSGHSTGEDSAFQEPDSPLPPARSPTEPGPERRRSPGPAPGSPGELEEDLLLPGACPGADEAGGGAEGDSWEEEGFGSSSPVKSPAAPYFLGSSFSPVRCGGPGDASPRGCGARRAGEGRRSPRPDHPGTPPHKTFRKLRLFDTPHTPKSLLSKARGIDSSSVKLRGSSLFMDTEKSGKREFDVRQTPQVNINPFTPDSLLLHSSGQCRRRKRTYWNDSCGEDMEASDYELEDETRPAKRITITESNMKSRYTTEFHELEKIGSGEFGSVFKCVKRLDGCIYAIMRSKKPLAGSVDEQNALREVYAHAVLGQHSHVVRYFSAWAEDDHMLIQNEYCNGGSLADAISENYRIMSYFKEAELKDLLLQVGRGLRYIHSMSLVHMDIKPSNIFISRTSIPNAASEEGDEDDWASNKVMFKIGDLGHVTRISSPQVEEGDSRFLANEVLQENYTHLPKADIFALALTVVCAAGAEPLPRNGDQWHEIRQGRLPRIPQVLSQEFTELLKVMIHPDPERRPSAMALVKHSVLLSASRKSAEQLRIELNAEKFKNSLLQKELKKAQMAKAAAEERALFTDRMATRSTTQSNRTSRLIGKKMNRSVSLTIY
m-calpain inh – calpain II (pig) inhibition; purified calpain II, fluorogenic peptide substrate, 30 min; inhibition, % at 16 µM; 220,000 compounds, 0.37% hits; AID 1236;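 active means inhibition above about 50%, limit read from the data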
Pf gametocyte – P. falciparum stage V gametocyte viability inhibition. P. falciparum stage V gametocytes, ATP luminescence, 24 h. inhibition, % at 10.9 µM. 150,000 compounds, 0.065% hits. AID 743093;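 active means inhibition above the mean plus 3 SD of compounds within the control limits, set per campaign, cut at about 38% in these data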
Of the large screens only hits and unclear results are named; the others gave an inactive call. Compounds with a hit are over-represented: about 2.1% of the library has one in this group of screens.

COc1cccc(C2=CC(c3ccccc3)n3nnnc3N2)c1 (stereo not drawn)	m-calpain inh 62.6
COc1ccc2[nH]cc(/C=C/C(=O)c3ccccc3)c2c1	none
O=C(CSc1ccc(Cl)cc1)N1N=CCC1c1ccccc1 (stereo not drawn)	TNF necrop inh 100
COC(C(=O)Nc1cccc(F)c1)c1ccccc1 (stereo not drawn)	TNF necrop inh 79.1 (no result: Pf gametocyte)
CC(=O)Nc1ccc(NC(=O)CSc2nnc(N)n2-c2ccccc2)cc1	none (no result: TNF necrop inh, L929 necroptosis, RBBP9 inh, Wee1 stabilizer, m-calpain inh)
Cn1c(COc2cccc3ccccc23)nnc1SCC(=O)OC1CCCCC1	Wee1 stabilizer 9.5
CCCC(C(=O)NC1CCCC1)N(CC1CCCO1)C(=O)c1snc(C(N)=O)c1N (stereo not drawn)	none
Cc1csc2ncnc(N3CCN(C(=O)Nc4ccc(OC(F)(F)F)cc4)CC3)c12	m-calpain inh 57
N#Cc1ccccc1NC(=O)CSC1=Nc2ccccc2C2CC=NN12 (stereo not drawn)	Wee1 stabilizer 9.4
C/C(=N\NC(=O)c1nc2ccccn2c1C)c1cccc([N+](=O)[O-])c1	none
Cc1ccc2nc(-c3ccc(NC(=O)CSc4nccc(=O)[nH]4)cc3)sc2c1	none
CCNC(=O)c1c(NC(=O)c2cc(-c3cc(C)cc(C)c3O)n[nH]2)sc2c1CCCC2	none (no result: TNF necrop inh, L929 necroptosis, RBBP9 inh, Wee1 stabilizer, m-calpain inh)
CCCC(=O)Nc1cc2c(cc1C(C)=O)OCCO2	none
Cc1ccc(C)c(Sc2ccc(NC(=O)CCl)cc2)c1	Wee1 stabilizer 16
COc1cc([N+](=O)[O-])ccc1NC(=O)CCCOc1cccc(C)c1C	none
COc1ccc(CNS(=O)(=O)c2ccc(F)c(C(=O)Nc3ccccc3OC)c2)cc1	none (no result: Pf gametocyte)
CCn1c(SCC(=O)Nc2ccccc2C)nc2nc3c(cc2c1=O)COC(C)(C)C3	none
Cc1ccc(C(=O)Cn2nc(C)c([N+](=O)[O-])c2C)c(C)c1	none
O=C(CNC(=S)N(Cc1ccccc1)Cc1ccccc1F)NCc1ccccc1	m-calpain inh 54
O=[N+]([O-])c1ccc(-n2cccc2/C=N/Nc2nc(N3CCCCC3)nc(N3CCCCC3)n2)cc1	Wee1 stabilizer 11 (no result: Pf gametocyte)
N/C(Cc1ccc([N+](=O)[O-])cc1)=N\OC(=O)CC1CCCCC1	Pf gametocyte 59.1
O=C(/C=C/c1ccccc1)NC1CCS(=O)(=O)C1 (stereo not drawn)	Pf gametocyte 63
COc1ccc(COCC(O)CN2CC(C)OC(C)C2)cc1OC (stereo not drawn)	none
CCOC(=O)[C@H]1[C@H]2COc3cc(OC)ccc3[C@@H]2N2C(=O)c3ccc(C)cc3NC(=O)[C@@]12C	Pf gametocyte 39 (no result: TNF necrop inh, L929 necroptosis, RBBP9 inh, Wee1 stabilizer, m-calpain inh)
Cc1ccc(OCC(=O)N/N=C/c2cn(C)c3ccccc23)cc1	Wee1 stabilizer 9.2
Oc1ccc(C(=S)N2CCCCCC2)cc1	none
CCN1CCN(Cc2ccc(NC(=O)c3cc(NC(=O)c4cncc(-c5ccc(C#N)cc5)c4)cc(OC)c3)cc2C(F)(F)F)CC1	L929 necroptosis 79.6 (no result: RBBP9 inh, Wee1 stabilizer, Pf gametocyte)
O=C(NC12CC3CC(CC(C3)C1)C2)OCCNC1CCCCC1	none
Cn1cc(CN2CCCC(CO)(Cc3cccc(Cl)c3)C2)cn1 (stereo not drawn)	none
O=C(CC1CCS(=O)(=O)C1)Nc1ccc[nH]c1=O (stereo not drawn)	RBBP9 inh 16
Cc1nnc(SCC(=O)NCc2ccc(Cl)cc2)[nH]c1=O	none
COc1cc(OC)c(/C=N/NC(=O)COc2cccc3cccnc23)c(OC)c1	none
COc1cc(/C=N/n2cnnc2)ccc1OS(=O)(=O)c1ccccc1[N+](=O)[O-]	m-calpain inh 59
O=C(Nc1nnc(-c2ccccc2SCc2ccccc2F)s1)Nc1ccccc1F	m-calpain inh 51
Cc1cccc(NC(=O)CSc2nc(N)c(NC(=O)c3cccs3)c(=O)[nH]2)c1	Wee1 stabilizer 9.3 (no result: L929 necroptosis, Pf gametocyte)
Cc1ccc(CC(=O)Nc2ncc([N+](=O)[O-])s2)cc1	TNF necrop inh 77
CCN(CC)S(=O)(=O)c1cc(NC(=O)C(C)Nc2ccccc2N2CCOCC2)ccc1C (stereo not drawn)	Wee1 stabilizer 9.8 (no result: Pf gametocyte)
O=C(Nc1ccc(S(=O)(=O)NC2CCCCC2)cc1)c1ccco1	none
C[C@H](NC(=O)c1nc[nH]c1C(=O)NCCCCCNC(=O)OC(C)(C)C)C(=O)OCc1ccccc1	Wee1 stabilizer 9.1 (no result: Pf gametocyte)
Cc1occc1C(=O)NNC(=O)C(c1ccccc1)c1ccccc1	none (no result: Pf gametocyte)
C=CCc1ccc(O)c(-c2cc(CC=C)ccc2O)c1	Wee1 stabilizer 10 (no result: Pf gametocyte)
O=C(Nc1ccc([N+](=O)[O-])cn1)c1cccnc1	none (no result: TNF necrop inh, L929 necroptosis, RBBP9 inh, Wee1 stabilizer, m-calpain inh)
O=C(Cc1ccccc1Cl)Nc1cccnc1	none
CCn1c(CNC(=O)C2CCCCC2)cc2cc(C)ccc21	none (no result: TNF necrop inh, L929 necroptosis, RBBP9 inh, Wee1 stabilizer, m-calpain inh)
O=c1[nH]cnc(O)c1C(c1ccc2c(c1)OCO2)c1c(O)nc[nH]c1=O	none
Cc1ccc(C)c(NC(=O)c2cnn3ccccc23)c1	L929 necroptosis 85 (no result: Pf gametocyte)
CCCCn1c(=O)c(-[n+]2ccccc2)c([O-])c2ccccc21	none (no result: Pf gametocyte)
Cc1nc2sc(C(c3cccs3)N3CCN(c4cccc(Cl)c4)CC3)c(O)n2n1 (stereo not drawn)	Wee1 stabilizer 11 (no result: Pf gametocyte)
Nc1ncnc(Nc2ccc(S(N)(=O)=O)cc2)n1	none (no result: Pf gametocyte)
COc1cc(OC)c(C2=NOC(C(=O)N3CCc4ccccc4C3)C2)cc1Cl (stereo not drawn)	none (no result: Pf gametocyte)
COc1ccccc1-n1c([S-])c(C(=O)Nc2ccccc2C(F)(F)F)[n+]2ccc(C(=O)NCCO)cc12	m-calpain inh 68.7
COc1cc(CC(=O)Nc2ccccc2N2CCCCC2)cc(OC)c1OC	Wee1 stabilizer 9.4
NS(=O)(=O)c1ccc(CNC(=S)Nc2ccc(F)c(Cl)c2)cc1	none
NCCCC[C@H]1CNC(=O)C(=O)N1CCc1cccc2ccccc12	none (no result: RBBP9 inh, Wee1 stabilizer, Pf gametocyte)
Nc1nc(Nc2ccccc2F)nc(N2CCOCC2)c1[N+](=O)[O-]	Wee1 stabilizer 8.9
NS(=O)(=O)c1ccc(O)c(NC(=O)c2ccc([N+](=O)[O-])o2)c1	none
O=C1c2ccccc2C(=O)N1Cc1cnc(N2CCN(c3ccccc3)CC2)s1	none
O=[N+]([O-])c1ccc(NC(=S)NCCc2ccc(Cl)cc2)cc1	m-calpain inh 68 (no result: Pf gametocyte)
COc1ccc2c3c(cccc13)NN=C2C	RBBP9 inh 15 (no result: m-calpain inh, Pf gametocyte)
CCc1ccc(N2CC(C(=O)Nc3cc(C)on3)CC2=O)cc1 (stereo not drawn)	none
CC1/C(=N/O)CC(c2ccccc2)NC1c1ccccc1 (stereo not drawn)	none (no result: Pf gametocyte)
O=C1C2=C(NC(=S)NC2c2ccc(Cl)cc2)NC(c2ccc(Cl)cc2)N1c1ccc(Cl)cc1 (stereo not drawn)	Wee1 stabilizer 10
CC(NC(=O)c1sc2cc([N+](=O)[O-])ccc2c1Cl)C(C)(C)C (stereo not drawn)	Wee1 stabilizer 9.0
N#CC1CC(c2ccccc2)=NN1c1ccccc1[N+](=O)[O-] (stereo not drawn)	Wee1 stabilizer 10.2
COc1cccc(CNc2ccc(F)c([N+](=O)[O-])c2)c1O	m-calpain inh 83.6
CCCC1/C(=N/O)CC(c2ccccc2)NC1c1ccccc1 (stereo not drawn)	Wee1 stabilizer 9.1 (no result: Pf gametocyte)
